Measurements published in ChEMBL document CHEMBL2150999, “Design, synthesis and biological evaluation of benzo[e][1,2,4]triazin-7(1H)-one and [1,2,4]-triazino[5,6,1-jk]carbazol-6-one derivatives as dual inhibitors of beta-amyloid aggregation and acetyl/butyryl cholinesterase” (Eur J Med Chem, 2012).

Target: Acetylcholinesterase (Electrophorus electricus) (UniProt O42275)
Assay: Inhibition of electric eel AChE using acetylthiocholine iodide as substrate at 10 uM after 20 mins by Ellman's method

Chain of Acetylcholinesterase (Electrophorus electricus) (O42275 24-633 limits assumed): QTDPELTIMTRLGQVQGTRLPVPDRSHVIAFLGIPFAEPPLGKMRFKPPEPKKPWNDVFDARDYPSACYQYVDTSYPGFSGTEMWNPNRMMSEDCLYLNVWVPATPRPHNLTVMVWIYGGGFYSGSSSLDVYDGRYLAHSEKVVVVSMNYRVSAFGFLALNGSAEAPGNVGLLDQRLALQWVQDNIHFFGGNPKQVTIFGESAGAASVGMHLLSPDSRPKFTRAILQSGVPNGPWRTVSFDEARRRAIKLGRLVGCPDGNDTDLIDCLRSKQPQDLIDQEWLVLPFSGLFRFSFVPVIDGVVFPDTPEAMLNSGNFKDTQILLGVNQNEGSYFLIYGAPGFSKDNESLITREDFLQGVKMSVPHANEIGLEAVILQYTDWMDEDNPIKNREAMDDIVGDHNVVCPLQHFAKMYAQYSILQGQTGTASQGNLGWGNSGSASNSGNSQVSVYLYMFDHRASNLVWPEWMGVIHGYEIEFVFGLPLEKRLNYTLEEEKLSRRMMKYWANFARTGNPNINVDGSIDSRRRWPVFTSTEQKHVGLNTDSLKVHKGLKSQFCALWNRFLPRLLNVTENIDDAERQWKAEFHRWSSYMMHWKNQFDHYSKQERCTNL

Point of comparison: `O=c1cc2n(-c3ccccc3)nc(-c3ccccc3)nc-2cc1Sc1ccccc1`, inhibition 49%. Against it:
- O=c1c(N2CCCC2)cc2nc(-c3ccccc3)nn3c4ccccc4c1c23 — lower, 44%
- CN(c1cc2nc(-c3ccccc3)nn(-c3ccccc3)c-2cc1=O)C1CCCCC1 — higher, 55%
- CC1CCN(c2cc3nc(-c4ccccc4)nn(-c4ccccc4)c-3cc2=O)CC1 — lower, 48%
- COc1cc2nc(-c3ccccc3)nn(-c3ccccc3)c-2cc1=O — lower, 47%
- O=c1cc2n(-c3ccccc3)nc(-c3ccccc3)nc-2cc1N1CCCCC1 — lower, 39%
- O=c1ccc2nc(-c3ccccc3)nn(-c3ccccc3)c-2c1 — lower, 47%
- O=c1cc2n(-c3ccccc3)nc(-c3ccccc3)nc-2cc1N1CCSCC1 — lower, 42%
- CN(CCCCCCCCNc1cc2nc(-c3ccccc3)nn3c4ccccc4c(c1=O)c23)Cc1ccccc1 — lower, 46%
- CN(C)CCCN(C)c1cc2nc(-c3ccccc3)nn(-c3ccccc3)c-2cc1=O — lower, 46%
- CCN(Cc1ccccc1)c1cc2nc(-c3ccccc3)nn(-c3ccccc3)c-2cc1=O — higher, 53%
- CN(Cc1ccccc1)c1cc2nc(-c3ccccc3)nn(-c3ccccc3)c-2cc1=O — higher, 56%
- CN(Cc1ccccc1)c1cc2nc(-c3ccccc3)nn3c4ccccc4c(c1=O)c23 — higher, 53%
- O=c1cc2n(-c3ccccc3)nc(-c3ccccc3)nc-2cc1N1CCC(c2ccccc2)CC1 — lower, 35%
- O=c1cc2n(-c3ccccc3)nc(-c3ccccc3)nc-2cc1N1CCCC1 — higher, 54%
- CC1CCCN(c2cc3nc(-c4ccccc4)nn(-c4ccccc4)c-3cc2=O)C1 (stereo not given) — higher, 55%
- O=c1cc2n(-c3ccccc3)nc(-c3ccccc3)nc-2cc1N1CCOCC1 — lower, 42%
- CC1CC(C)CN(c2cc3nc(-c4ccccc4)nn(-c4ccccc4)c-3cc2=O)C1 (stereo not given) — lower, 46%
- O=c1cc2n(-c3ccccc3)nc(-c3ccccc3)nc-2cc1N1CCc2ccccc2C1 — lower, 47%
- CN1CCN(c2cc3nc(-c4ccccc4)nn(-c4ccccc4)c-3cc2=O)CC1 — higher, 55%

Tested on: not listed separately
Assay: Inhibition of HFIP-induced amyloid beta (1-40) aggregation at 100 uM after 2 hrs by thioflavin T fluorescence method
In short: (§1)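 Pre-monomerized Aβ1-40 (HFIP-dissolved, lyophilized) at 30 µM in PBS (0.01 M, NaCl 0.1 M, pH 7.4) with 2% HFIP and 10% DMSO, coincubated with compound in triplicate at 25 °C for 2 h. Sample mixed with 25 µM ThT in 0.025 M phosphate pH 6.0; excitation 440 nm, emission 485 nm. Peptide-free blanks subtracted; % inhibition versus control. Primary screen at 100 µM. IC50 from 5–7 concentrations (200–0.01 µM) tested in duplicate, three independent experiments.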

Point of comparison: `O=c1cc2n(-c3ccccc3)nc(-c3ccccc3)nc-2cc1N1CCCC1`, inhibition 68%. Against it:
- CC1CCN(c2cc3nc(-c4ccccc4)nn(-c4ccccc4)c-3cc2=O)CC1 — the same, 68%
- COc1cc2nc(-c3ccccc3)nn(-c3ccccc3)c-2cc1=O — lower, 60%
- O=c1ccc2nc(-c3ccccc3)nn(-c3ccccc3)c-2c1 — lower, 39%
- O=c1cc2n(-c3ccccc3)nc(-c3ccccc3)nc-2cc1N1CCSCC1 — lower, 62%
- CN(CCCCCCCCNc1cc2nc(-c3ccccc3)nn3c4ccccc4c(c1=O)c23)Cc1ccccc1 — lower, 60%
- CN(C)CCCN(C)c1cc2nc(-c3ccccc3)nn(-c3ccccc3)c-2cc1=O — lower, 45%
- O=c1cc2n(-c3ccccc3)nc(-c3ccccc3)nc-2cc1Sc1ccccc1 — lower, 42%
- O=c1cc2n(-c3ccccc3)nc(-c3ccccc3)nc-2cc1N1CCOCC1 — lower, 48%
- O=c1cc2n(-c3ccccc3)nc(-c3ccccc3)nc-2cc1N1CCc2ccccc2C1 — the same, 68%
- CN1CCN(c2cc3nc(-c4ccccc4)nn(-c4ccccc4)c-3cc2=O)CC1 — lower, 55%

Target: Cholinesterase (Equus caballus) (UniProt P81908)
Sequence (P81908 whole entry): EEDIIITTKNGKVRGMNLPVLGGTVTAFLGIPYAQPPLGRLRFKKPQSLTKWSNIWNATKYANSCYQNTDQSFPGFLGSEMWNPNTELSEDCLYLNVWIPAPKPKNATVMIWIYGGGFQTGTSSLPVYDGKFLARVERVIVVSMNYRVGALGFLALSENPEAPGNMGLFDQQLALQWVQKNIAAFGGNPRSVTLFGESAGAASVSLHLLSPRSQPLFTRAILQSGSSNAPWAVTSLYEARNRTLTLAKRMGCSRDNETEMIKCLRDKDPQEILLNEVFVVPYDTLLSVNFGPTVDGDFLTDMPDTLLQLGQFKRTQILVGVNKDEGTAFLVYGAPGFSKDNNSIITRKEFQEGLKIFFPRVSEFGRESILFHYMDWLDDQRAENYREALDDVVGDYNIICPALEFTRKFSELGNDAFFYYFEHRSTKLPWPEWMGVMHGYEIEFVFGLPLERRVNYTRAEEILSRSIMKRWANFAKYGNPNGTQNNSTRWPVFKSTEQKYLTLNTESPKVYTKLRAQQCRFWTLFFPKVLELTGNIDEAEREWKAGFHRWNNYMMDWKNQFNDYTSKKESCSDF
Assay: Inhibition of equine serum BChE using butyrylthiocholine iodide as substrate at 10 uM after 20 mins by Ellman's method

Point of comparison: `CN(Cc1ccccc1)c1cc2nc(-c3ccccc3)nn3c4ccccc4c(c1=O)c23`, inhibition 26%. Against it:
- O=c1c(N2CCCC2)cc2nc(-c3ccccc3)nn3c4ccccc4c1c23 — higher, 52%
- CN(c1cc2nc(-c3ccccc3)nn(-c3ccccc3)c-2cc1=O)C1CCCCC1 — higher, 37%
- CC1CCN(c2cc3nc(-c4ccccc4)nn(-c4ccccc4)c-3cc2=O)CC1 — lower, 11%
- COc1cc2nc(-c3ccccc3)nn(-c3ccccc3)c-2cc1=O — lower, 15%
- O=c1cc2n(-c3ccccc3)nc(-c3ccccc3)nc-2cc1N1CCCCC1 — lower, 7%
- O=c1ccc2nc(-c3ccccc3)nn(-c3ccccc3)c-2c1 — higher, 27%
- O=c1cc2n(-c3ccccc3)nc(-c3ccccc3)nc-2cc1N1CCSCC1 — lower, 0%
- CN(CCCCCCCCNc1cc2nc(-c3ccccc3)nn3c4ccccc4c(c1=O)c23)Cc1ccccc1 — lower, 25%
- CN(C)CCCN(C)c1cc2nc(-c3ccccc3)nn(-c3ccccc3)c-2cc1=O — lower, 18%
- CCN(Cc1ccccc1)c1cc2nc(-c3ccccc3)nn(-c3ccccc3)c-2cc1=O — lower, 13%
- CN(Cc1ccccc1)c1cc2nc(-c3ccccc3)nn(-c3ccccc3)c-2cc1=O — lower, 22%
- O=c1cc2n(-c3ccccc3)nc(-c3ccccc3)nc-2cc1N1CCC(c2ccccc2)CC1 — lower, 10%
- O=c1cc2n(-c3ccccc3)nc(-c3ccccc3)nc-2cc1N1CCCC1 — lower, 15%
- O=c1cc2n(-c3ccccc3)nc(-c3ccccc3)nc-2cc1Sc1ccccc1 — lower, 6%
- CC1CCCN(c2cc3nc(-c4ccccc4)nn(-c4ccccc4)c-3cc2=O)C1 (stereo not given) — lower, 25%
- O=c1cc2n(-c3ccccc3)nc(-c3ccccc3)nc-2cc1N1CCOCC1 — lower, 0%
- CC1CC(C)CN(c2cc3nc(-c4ccccc4)nn(-c4ccccc4)c-3cc2=O)C1 (stereo not given) — lower, 18%
- O=c1cc2n(-c3ccccc3)nc(-c3ccccc3)nc-2cc1N1CCc2ccccc2C1 — lower, 14%
- CN1CCN(c2cc3nc(-c4ccccc4)nn(-c4ccccc4)c-3cc2=O)CC1 — lower, 12%

Tested on: not listed separately
Assay: Inhibition of HFIP-induced amyloid beta (1-40) aggregation after 2 hrs by thioflavin T fluorescence method
In short: as §1

Point of comparison: `CCN(Cc1ccccc1)c1cc2nc(-c3ccccc3)nn(-c3ccccc3)c-2cc1=O`, IC50 2100 nM. Against it:
- O=c1c(N2CCCC2)cc2nc(-c3ccccc3)nn3c4ccccc4c1c23 — within 1.5-fold, 2000 nM
- CN(c1cc2nc(-c3ccccc3)nn(-c3ccccc3)c-2cc1=O)C1CCCCC1 — 1.9-fold higher, 4000 nM
- O=c1cc2n(-c3ccccc3)nc(-c3ccccc3)nc-2cc1N1CCCCC1 — 3.4-fold higher, 7100 nM
- CN(Cc1ccccc1)c1cc2nc(-c3ccccc3)nn(-c3ccccc3)c-2cc1=O — 2.1-fold lower, 1000 nM
- CN(Cc1ccccc1)c1cc2nc(-c3ccccc3)nn3c4ccccc4c(c1=O)c23 — 2-fold higher, 4100 nM
- O=c1cc2n(-c3ccccc3)nc(-c3ccccc3)nc-2cc1N1CCC(c2ccccc2)CC1 — within 1.5-fold, 1500 nM
- CC1CCCN(c2cc3nc(-c4ccccc4)nn(-c4ccccc4)c-3cc2=O)C1 (stereo not given) — 2.9-fold lower, 730 nM
- CC1CC(C)CN(c2cc3nc(-c4ccccc4)nn(-c4ccccc4)c-3cc2=O)C1 (stereo not given) — 1.8-fold lower, 1200 nM
